Pyk2 oligo antag – antagonists of Pyk2 self-association, primary screen, Q293 cells, FERM NanoBiT luminescence, HTS; stronger effect = lower value; z-score (the deposit names both 25 µM and 10 µM); Protein-tyrosine kinase 2-beta (Homo sapiens), Q14289; AID 1347419, 2020; 99,000 compounds, 0.83% hits;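 active = Z-score of -3 or lower, scaled per plate to the spread of control and sample wells; inactive = z-score above -3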;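 also: negative z-score means lost luminescence so less FERM oligomerization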
ERa coact inh – ERα–SRC-1 coactivator interaction inhibitors, primary screen, biochemical, TR-FRET, ERα LBD, estradiol-bound; TR-FRET ER-alpha LBD / SRC-1 peptide; Estrogen receptor (Homo sapiens), P03372; inhibition, % at 25.6 µM; 86,000 compounds, 1.7% hits; in the data active = inhibition above about 50%
RORa activator – activators of orphan receptor RORA, primary screen, cell-based, luminescence. Nuclear receptor ROR-alpha (Homo sapiens), P35398. CHO-K1 Gal4-RORA LBD luciferase reporter; percent increase over mock-subtracted basal signal. activation, % at 10 µM. 65,000 compounds, 1.5% hits;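 active = activation above the mean of all tested compounds plus 3 SD, cut at about 49% in these data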
SF-1 act – activators of human SF-1, primary screen, cell-based, CHO-K1, Gal4-SF-1 LBD, luciferase luminescence | Steroidogenic factor 1 (Homo sapiens), Q13285 | CHO-K1 Gal4-SF-1 LBD luciferase reporter; % increase over DMSO SF-1-specific signal | activation, % at 10 µM | 65,000 compounds, 1.9% hits | AID 522, 2006;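 active = activation above the mean activation of all tested compounds plus 3 SD, cut at about 50% in these data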
Target sequence (Q13285 whole entry, looked up, the tested form may be a part): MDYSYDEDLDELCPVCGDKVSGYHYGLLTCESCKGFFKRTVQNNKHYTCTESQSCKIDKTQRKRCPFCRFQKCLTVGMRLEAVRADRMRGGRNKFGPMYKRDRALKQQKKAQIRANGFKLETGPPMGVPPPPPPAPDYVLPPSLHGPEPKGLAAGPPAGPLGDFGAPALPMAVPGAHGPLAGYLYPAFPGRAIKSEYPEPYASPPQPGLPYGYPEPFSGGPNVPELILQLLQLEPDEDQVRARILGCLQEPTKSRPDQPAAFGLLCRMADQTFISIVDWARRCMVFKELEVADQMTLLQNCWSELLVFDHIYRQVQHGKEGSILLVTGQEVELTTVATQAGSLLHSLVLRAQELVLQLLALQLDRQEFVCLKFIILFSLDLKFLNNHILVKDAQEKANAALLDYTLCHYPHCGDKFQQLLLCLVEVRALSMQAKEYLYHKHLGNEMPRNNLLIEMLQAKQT
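Test system: CHO-K1 cells co-transfected with Gal4 DBD–human SF-1 LBD, 5xGal4 luciferase reporter. Quantity: 4,000 cells per well. Compound: 10 µM only. Incubation: compound added 1 h post-seeding, 20 h exposure at 37 °C, 5% CO2. Detection: SteadyLite luciferase luminescence. Replication: one test per compound.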
ERa SRC1 pot – enhancers of ERα–SRC-1 coactivator binding, primary screen, biochemical, TR-FRET, ERα LBD, low estradiol; coactivator binding (% of control), % at 25.6 µM; TR-FRET ERalpha-LBD/SRC-Cy5 coactivator binding, 2 h; 100 = basal binding, no effect; Estrogen receptor (Homo sapiens), P03372; 86,000 compounds, 1.3% hits; in the data active = activity above about 200%;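 also: binding measured in presence of low estradiol as agonist stimulus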
ERb SRC1 inh – inhibitors of ERβ-SRC1 coactivator interaction, primary screen, biochemical, TR-FRET, ERβ LBD, SRC-1 peptide | Estrogen receptor beta (Homo sapiens), Q92731 | TR-FRET ER-beta LBD / SRC1-Cy5 peptide binding; receptor agonist-loaded with 1 µM estradiol | inhibition, % at 25.6 µM | 86,000 compounds, 1.3% hits;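 active = compounds whose percent inhibition of the receptor-coactivator binding signal exceeds about 50% in the single-dose screen, limit read from the data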
Of the large screens only hits and unclear results are named; the others gave an inactive call; [ ] = dose if it differs, or a comment. Compounds with a hit are over-represented: about 4.8% of the library has one in this group of screens.

CC1CCCN(C(=O)CSCC(=O)N=c2sc3ccccc3n2C)C1 (configuration not stated)	none
O=C1C2C3C=CC(C3)C2C(=O)N1CNc1ccc(O)cc1 (configuration not stated)	ERa coact inh 61[fluorescence artefact?], ERb SRC1 inh 87[fluorescence artefact?] (no result: Pyk2 oligo antag)
CCCCNC(=O)Nc1ccon1	ERb SRC1 inh 99[fluorescence artefact?]
CCOC(=O)C1=C(C)S/C(=C\N(C)C)C1=O	ERa coact inh 54, ERb SRC1 inh 73[fluorescence artefact?]
O=C(Nc1ccccc1N1CCOCC1)c1ccccc1NS(=O)(=O)c1ccc(F)cc1	none (no result: RORa activator, SF-1 act)
Cc1ccc(S(=O)(=O)Oc2ccc3c(c2)O/C(=C\c2cccnc2)C3=O)cc1	Pyk2 oligo antag -3 (no result: RORa activator, SF-1 act)
Cn1c(SCC(=O)Nc2cc(=O)n(C)c(=O)n2C)nnc1C12CC3CC(CC(C3)C1)C2	none (no result: Pyk2 oligo antag)
CCOc1ccccc1NC(=O)CN(c1ccc(C)cc1)S(=O)(=O)c1c(C)n[nH]c1C	none
COc1ccc(OC)c(NC(=O)C2CCN(Cc3cnn(-c4ccccc4)c3-n3cccc3)CC2)c1	ERa SRC1 pot 214.5 (no result: RORa activator, SF-1 act)
c1ccc(Nc2nc3ccccc3[nH]2)nc1	RORa activator 79, SF-1 act 55
CCOC(=O)c1sc(Nc2ccccc2)nc1C	none (no result: RORa activator, SF-1 act)
CCOC(=O)c1[nH]c(C)c(C(=O)Nc2ccc3c(c2)OCCO3)c1C	none
Clc1ccc2oc(-c3cccnc3)nc2c1	none (no result: RORa activator, SF-1 act)
Cc1ccc(CNC(=O)c2ccc(Cl)cc2[N+](=O)[O-])cc1	none (no result: ERa coact inh, RORa activator, SF-1 act, ERa SRC1 pot, ERb SRC1 inh)
O=[N+]([O-])c1ccc2nc(-c3ccc(Cl)cc3)n(OCc3ccccc3)c2c1	Pyk2 oligo antag -3.1 (no result: ERa coact inh, RORa activator, SF-1 act, ERa SRC1 pot, ERb SRC1 inh)
O=C(NC(Cc1ccccc1)C(=O)O)c1ccc(S(=O)(=O)N2CCCCC2)cc1 (configuration not stated)	none (no result: RORa activator, SF-1 act)
CN(C)c1ccc(-c2nn3c(-c4ccc(Cl)cc4Cl)nnc3s2)cc1	ERa coact inh 85[fluorescence artefact?], ERb SRC1 inh 64[fluorescence artefact?] (no result: Pyk2 oligo antag)
Fc1ccc(-c2nnc(-c3ccc(Cl)cc3)o2)cc1	RORa activator 56
CCn1c2ccccc2c2cc(C3C(C#N)=C(C)NC(C)=C3C#N)ccc21	ERa SRC1 pot 214.6
Cc1cccc(-n2ncc3c(N(C)Cc4ccccc4)ncnc32)c1	RORa activator 56, SF-1 act 64 (no result: Pyk2 oligo antag, ERa coact inh, ERa SRC1 pot, ERb SRC1 inh)
COc1ccc(Cc2nnc(NC(=O)c3cccs3)s2)cc1	RORa activator 51
CCOC(=O)c1ccc(NC(=O)c2c(O)c3ccccc3n(C)c2=O)cc1	ERa coact inh 63 (no result: Pyk2 oligo antag)
COc1ccc(CCN2C(=O)c3ccncc3C2=O)cc1OC	none (no result: RORa activator, SF-1 act)
CC(C)c1nnc(NC(=O)Cc2cccs2)s1	none (no result: Pyk2 oligo antag)
Cc1c(CNCc2cccs2)c(C(=O)O)c(C)n1Cc1ccccc1	ERa SRC1 pot 229[fluorescence artefact?]
COC(=O)c1ccc(OC)c(CSc2nnc(-c3ccc(C)cc3)o2)c1	ERa SRC1 pot 455.4[fluorescence artefact?] (no result: Pyk2 oligo antag)
CCOCCCNC(=O)COc1ccc(OC)cc1	none (no result: RORa activator, SF-1 act)
CNC(=O)Cn1nc(-c2ccc(C)c(S(=O)(=O)N(C)C)c2)c2ccccc2c1=O	none (no result: RORa activator, SF-1 act)
c1ccc(-c2cnnc(N3CCCCC3)n2)cc1	RORa activator 58.0
Cc1ccn2c(Nc3ccccc3C)c(-c3ccncc3)nc2c1	none (no result: ERa coact inh, RORa activator, SF-1 act, ERa SRC1 pot, ERb SRC1 inh)
COc1ccccc1-c1noc(-c2cccnc2)n1	none
CCOC(=O)c1c(/N=C/N(C)C)sc(C(=O)OC)c1C	none
CCc1ccc(S(=O)(=O)c2n[nH]n3c2nc(=O)c2ccccc23)cc1	ERa SRC1 pot 560[fluorescence artefact?]
C=CCn1nnnc1SCC(=O)Nc1cccc(OC)c1	none
CCS(=O)(=O)N1Cc2ccccc2CC1C(=O)N1CCN(c2ccccc2)CC1 (configuration not stated)	ERa SRC1 pot 223[fluorescence artefact?]
Cc1ccccc1OCc1nc(-c2ccccc2)no1	SF-1 act 71
CCOc1ccc(OCC)c(NC(=O)CSc2nc3c(c(=O)n(C)c(=O)n3C)n2C)c1	none (no result: Pyk2 oligo antag)
Cc1cc2nc(SCCOC(=O)Nc3ccc(Cl)cc3)nc(C)c2cc1C	none (no result: ERa coact inh, RORa activator, SF-1 act, ERa SRC1 pot, ERb SRC1 inh)
